Source: PubChem BioAssay (several laboratories)
Shown are actives, neighbours in structure and some others; about 2.1% of the full set was active somewhere.
HKDC1 inhibitor: HKDC1 hexokinase inhibitors, primary screen, biochemical, fluorescence, uHTS. 340,000 compounds, 0.16% hits. recombinant HKDC1, G6PDH/diaphorase resazurin coupled fluorescence. inhibition, % at 20 µM. AID 493160, 2011;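 active means inhibition above about 35% when tested at 20 µM, limit read from the data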;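 further: plate controls were DMSO wells with enzyme for no effect and DMSO wells lacking enzyme for full effect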
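Test system: Recombinant HKDC1 (HK5) hexokinase enzyme, produced in-house | Input: HKDC1 at 5 µg/mL | Buffer or medium: Tris pH 8.0 buffer with MgCl2, Tween-20, BSA, BME | Schedule: 90 min reaction incubation at room temperature, dark | Technique: Resazurin-to-resorufin fluorescence via G6PDH and diaphorase coupling, 525/613 nm | Controls: DMSO wells with and without enzyme mix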
PfG6PD inh: PfG6PD enzyme inhibitors, primary screen, biochemical, fluorescence intensity, uHTS; glucose-6-phosphate dehydrogenase-6-phosphogluconolactonase (Plasmodium falciparum 3D7); PfGluPho enzyme, NADPH resazurin-diaphorase fluorescence; inhibition, % at 20 µM; 350,000 compounds, 0.78% hits; AID 504690, 2011;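 active means inhibition reaching at least a set limit at 20 µM in the primary screen, cut at about 59% in these data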;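 further: 0% = DMSO wells with substrate and 100% = DMSO wells lacking glucose-6-phosphate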
Beta2AR agonist: beta2AR agonists driving receptor internalization, primary screen, cell-based, FAP fluorogen, flow cytometry; AID 504454, 2011; response, % (test concentration not listed); 340,000 compounds, 0.43% hits; Am2.2-beta2AR cells;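 active means response above a set limit, near 3 SD of response in nonfluorescent compounds, cut at about 42% in these data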
Target sequence (P07550 whole entry, looked up): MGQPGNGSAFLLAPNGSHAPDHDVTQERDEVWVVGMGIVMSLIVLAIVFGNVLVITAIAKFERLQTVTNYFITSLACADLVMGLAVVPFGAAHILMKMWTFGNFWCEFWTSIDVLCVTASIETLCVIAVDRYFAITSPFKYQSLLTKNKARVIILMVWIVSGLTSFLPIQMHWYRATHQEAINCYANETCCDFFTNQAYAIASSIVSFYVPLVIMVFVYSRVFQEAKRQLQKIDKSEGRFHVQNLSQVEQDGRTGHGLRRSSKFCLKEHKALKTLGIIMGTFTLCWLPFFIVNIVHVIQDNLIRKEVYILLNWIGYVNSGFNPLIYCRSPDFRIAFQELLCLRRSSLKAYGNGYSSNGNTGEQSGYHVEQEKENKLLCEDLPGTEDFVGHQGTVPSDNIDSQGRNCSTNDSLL
aDG glyco act: activators of alpha-DG glycosylation, primary screen, uHTS, Pro5-aDG cells, AlphaScreen; alpha-DG glycosylation AlphaScreen (IIH6); 0% Pro5, 100% B10-LARGE cell signal; activation, % at 10 µM; 360,000 compounds, 0.22% hits; AID 624168, 2012;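 active means activation of at least 8% versus controls, or a plate z-score of at least 8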;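 further: Pro5 are CHO cells carrying HIG-tagged alpha-DG that lacks glycosylation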
Cardio protect: cardioprotection against H2O2-induced cell death, primary screen, uHTS, H9c2 cells, ATPLite luminescence; H9c2 cardiomyocytes, H2O2 injury protection, 2 h; protection from H2O2 cell death, % at 20 µM; 360,000 compounds, 0.63% hits; AID 588492, 2011;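 active means compounds giving at least 50% protection of heart cells from peroxide-induced death in the single-dose screen, raw or plate-pattern-corrected value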;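 further: 0% = DMSO wells with peroxide and 100% = DMSO wells without peroxide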
UCH37 DUB inh: inhibitors of human UCH37 deubiquitinase, primary screen, biochemical, Ub-AMC cleavage, fluorescence; Ubiquitin carboxyl-terminal hydrolase isozyme L5 (Homo sapiens), Q9Y5K5; purified proteasome/UCH37; inhibition, % (test concentration not listed); 330,000 compounds, 0.33% hits; AID 588478, 2011;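 active means mean inhibition over replicate wells above about 20%, limit read from the data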;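 further: 0% = compound-free wells with enzyme and 100% = wells lacking proteasome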
Target sequence (Q9Y5K5 whole entry, looked up): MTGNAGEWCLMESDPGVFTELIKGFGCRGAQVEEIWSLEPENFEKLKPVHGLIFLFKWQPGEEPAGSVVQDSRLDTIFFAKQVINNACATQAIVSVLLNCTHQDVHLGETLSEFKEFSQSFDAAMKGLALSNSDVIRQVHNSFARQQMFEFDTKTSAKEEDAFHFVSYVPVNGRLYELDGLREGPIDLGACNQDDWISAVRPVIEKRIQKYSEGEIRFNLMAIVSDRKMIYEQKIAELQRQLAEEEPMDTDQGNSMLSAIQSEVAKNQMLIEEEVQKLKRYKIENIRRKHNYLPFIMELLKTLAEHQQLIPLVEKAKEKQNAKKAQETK
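System: Proteasome-associated human UCH37 deubiquitinase; Input: 0.15 nM proteasome in added enzyme buffer; Also added: Ub-AMC substrate from 1 µM stock; Incubation: 30 min compound-proteasome preincubation then 25 min substrate reaction, room temperature; Detection: fluorescence, ex 355 nm, em 460 nm; Read-out: % inhibition of Ub-AMC cleavage fluorescence; Benchmarks: no-proteasome and no-compound wells.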
PfGluPho conf: PfG6PD inhibitors, hit retest, confirmation, biochemical, fluorescence intensity, single concentration; shares compounds with PfG6PD inh; 2,400 compounds, 34% hits; recombinant PfGluPho, NADPH-diaphorase-resazurin fluorescence; inhibition, % at 20 µM; AID 504753, 2011;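 active means inhibition of at least 50% at 20 µM in any single replicate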;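 further: 0% = DMSO with substrate and 100% = DMSO lacking glucose-6-phosphate substrate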
Diaphorase 10uM: diaphorase inhibitors and chemical oxidizers, confirmation, counter-screen for P. falciparum G6PD inhibitor project, biochemical, fluorescence intensity, 10 µM NADPH; shares compounds with PfG6PD inh; diaphorase-coupled resazurin reduction, NADPH 10 uM; inhibition, % at 20 µM; 820 compounds, 39% hits;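 active means average inhibition reaching 50% or more with the compound at 20 µM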;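 further: resorufin red fluorescence formed as diaphorase reduces resazurin using NADPH; 0% = DMSO with enzyme and 100% = DMSO without enzyme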
Diaphorase 30uM: diaphorase inhibitors and chemical oxidizers, confirmation, counter-screen for P. falciparum G6PD inhibitor project, biochemical, fluorescence intensity, 30 µM NADPH. inhibition, % at 20 µM. shares compounds with PfG6PD inh. 820 compounds, 29% hits. Diaphorase/resazurin coupled assay, resorufin fluorescence. AID 504863, 2011;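 active means inhibition averaging 50% or more, tested at 20 µM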;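 further: 0% = DMSO with enzyme and 100% = DMSO wells lacking diaphorase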
Numbers without * were called inactive; i = inactive; · = no result shown.

SMILES	HKDC1 inhibitor	PfG6PD inh	Beta2AR agonist	aDG glyco act	Cardio protect	UCH37 DUB inh	PfGluPho conf	others
O=[N+]([O-])c1cccc(NC(=S)NCc2ccncc2)c1	2.2	79.2*	-5.7	-0.3	-3.8	2.1	4.6
COc1ccc(-c2c3c([nH]c(=S)c2C#N)CCC3)cc1	3.5	63.9*	8.8	0.5	2.4	2.8	41.8
CC(=NNC(=S)N1CCC1)c1ccccn1	-39.3	50.5	-2.4	-0.3	43.3	·	·
COc1ccc(N(C(C)C(=O)NN=Cc2ccc(OC(C)C)cc2)S(C)(=O)=O)cc1 (stereo not drawn)	·	·	·	·	·	0.4	·
COc1ccc([N+](=O)[O-])cc1/C=N/NC(=O)CNC(=O)C(c1ccccc1)c1ccccc1	6.4	139.3*	-0.5	0.2	7.7	·	86.3*	Diaphorase 10uM=84.8*;Diaphorase 30uM=80.4*
CCn1c(SCC(=O)c2cc(C)n(-c3ccc(C(=O)OC)cc3)c2C)nnc1-c1cccnc1	0.4	90.3*	-6.1	0.7	5.7	3.2	36.9
COc1ccccc1N(C(C)=O)C1=C(Cl)C(=O)c2ccccc2C1=O	·	123.3*	·	-0.3	-21.0	·	115.4*	Diaphorase 10uM=92.0*;Diaphorase 30uM=92.4*
Cc1cccc(NC(=O)c2ccc(N(C)C3CCCCC3)c([N+](=O)[O-])c2)n1	2.6	59.8*	7.3	-0.2	9.2	1.2	-9.0
COc1cc(C=NN=C2SC(CC(=O)O)C(=O)N2c2ccc(O)cc2)ccc1O (stereo not drawn)	·	·	·	·	·	2.7	·
CN1/C(=C\C(=O)c2cccs2)Sc2ccccc21	-1.1	104.6*	-13.9	0.8	-27.9	-18.3	62.4*	Diaphorase 10uM=41.4;Diaphorase 30uM=35.2
CNCc1ccccc1Sc1ccc(O)c(O)c1	11.1	97.9*	-0.8	-0.4	-21.0	1.5	94.9*	Diaphorase 10uM=72.5*;Diaphorase 30uM=61.1*
O=c1[nH]c(=O)c2[nH]c(=S)[nH]c2[nH]1	5.3	65.9*	-2.2	0.0	-2.4	-9.7	27.9
COc1ccc(/C=C2\C(=O)NC(=O)c3ccccc32)cc1OC	17.9	69.1*	18.1	0.4	42.7	·	41.7
Cc1cc2nc3ccc(N(C)C)cc3nc2cc1N	24.0	78.6*	-4.5	-0.1	-12.8	·	32.0
CC(=O)ON=Cc1c(N2CCOCC2)n(C)c2ccccc12	·	·	·	·	·	6.0	·
COc1ccc([N+](=O)[O-])cc1/C=N/NC(=O)CNC(=O)c1cccc(F)c1	-11.1	70.0*	0.6	-0.2	27.2	·	22.0
Cc1ccc(S(=O)(=O)c2nnn3c2nc(N2CCCCC2)c2ccccc23)cc1	-5.4	72.2*	-23.0	0.3	-3.9	-191.7	24.9
Cc1cccc(NC(=O)c2ccc(N3CCCCC3)c([N+](=O)[O-])c2)n1	8.3	97.8*	-3.5	-0.2	-1.5	0.9	24.5
CCCOC(=O)c1c(NC(=O)C2CCCO2)sc(C(=O)OC)c1C (stereo not drawn)	-7.1	59.2*	-8.5	0.2	-10.7	-21.4	21.2
CCNc1ccccc1CP(=O)(c1ccccc1)c1ccccc1O (stereo not drawn)	22.9	81.1*	·	·	·	·	86.7*	Diaphorase 10uM=43.7;Diaphorase 30uM=23.0
O=C(c1ccc(OC2CCN(Cc3cccc(F)c3)CC2)cc1)N1CCCCC1	-6.6	-3.4	3.5	0.6	-0.7	1.5	·
COc1ccccc1CNC(=O)CC(C)=NNC(=O)Cc1ccc(Cl)cc1	·	·	·	·	·	1.9	·
CC(Nc1cc(N2CCN(S(=O)(=O)N(C)C)CC2)ccc1[N+](=O)[O-])c1ccccc1 (stereo not drawn)	-0.2	88.2*	-8.8	0.0	5.2	8.7	23.5
CC(=NN1CCN(Cc2cccc3ccccc23)CC1)c1cccnc1	·	·	·	·	·	-1.2	·
COc1cc(C=NNC(=O)NC2CCCCC2)cc(OC)c1O	·	·	·	·	·	1.5	·
SMILES	HKDC1 inhibitor	PfG6PD inh	Beta2AR agonist	aDG glyco act	Cardio protect	UCH37 DUB inh	PfGluPho conf	others
CCOc1cc(C=NNC(=O)c2cccnc2)ccc1OCc1ccc(C(=O)OC)o1	·	·	·	·	·	5.7	·
COc1cc(C=NNC(=O)c2ccc(O)cc2)ccc1OCC(=O)N1CC(C)OC(C)C1 (stereo not drawn)	·	·	·	·	·	5.4	·
S=c1nc[nH]c2c1ncn2-c1ccc(Cl)cc1	-5.4	66.3*	-3.8	-0.1	2.1	2.2	23.9
Cc1ccccc1OCC(=O)NCC(=O)OCC(=O)c1ccc([N+](=O)[O-])cc1	-1.2	70.0*	-2.5	0.0	-6.2	-0.6	51.9*	Diaphorase 10uM=-6.8;Diaphorase 30uM=-22.3
O=C(Nc1ccc(Nc2ccccc2)cc1)C1CC1	0.5	8.9	4.0	0.1	-1.5	0.5	·
COc1cc(/C=N/NC(=O)c2cccnc2)ccc1OS(=O)(=O)c1ccc(C)cc1	-8.1	18.9	2.8	0.4	16.1	·	·
S=C(NCCN1CCOCC1)N/N=C/c1cccs1	0.8	1.2	-2.1	-0.2	0.3	·	·
COc1ccc(C(C)=NNC(=O)c2ccc(-c3ccccc3)cc2)c(F)c1	·	·	·	·	·	-3.8	·
CON=Cc1cccn1-c1nccc(OC)c1C#N	·	·	·	·	·	-2.0	·
Oc1ccc(N2CCN(c3ncnc4sc(-c5ccccc5)cc34)CC2)cc1	4.2	71.8*	4.1	0.1	-1.3	-1.4	22.9
CSC1SCC2C(=O)N(C)C(C(C)C)C(=O)OCC(NC(=O)c3cnc4ccccc4n3)C(=O)NC(C)C(=O)N(C)C1C(=O)N(C)C(C(C)C)C(=O)OCC(NC(=O)c1cnc3ccccc3n1)C(=O)NC(C)C(=O)N2C (stereo not drawn)	14.3	59.3*	-11.0	0.3	-4.1	·	8.2
COc1ccc(/C=N/NC(=O)c2nc(-c3ccccc3)cc(-c3ccccc3)n2)cc1	-1.2	-0.1	-6.5	-0.1	31.3	·	·
CCn1c(-c2ccc(C)cc2)n[nH]c1=S	-2.5	22.8	3.8	-0.1	-16.2	1.1	·
Cc1ccccc1OCC(=O)N/N=C/c1ccc(Sc2nc3ccccc3s2)o1	7.8	122.5*	1.3	0.1	-2.4	·	58.5*	Diaphorase 10uM=43.6;Diaphorase 30uM=43.5
Cc1cc(O)ccc1C1(c2ccc(O)cc2C)OC(=O)c2ccccc21	3.0	-29.9	8.4	-0.1	27.9	6.7	·
COc1cccc(C=Nn2nnc3c(cnn3-c3ccccc3)c2=O)c1	·	·	·	·	·	-6.0	·
COc1ccc(C(=O)COc2ccc3ccc(=O)oc3c2)cc1	-1.3	38.5	3.3	0.2	3.9	-8.2	·
Fc1ccc2[nH]c3c(N4CCN(c5ccccc5)CC4)ncnc3c2c1	11.2	18.1	17.4	3.4	-25.2	-3.9	·
CCOC(=O)C1CCCN(C(=O)Cn2sc3nc(C)cc(C)c3c2=O)C1 (stereo not drawn)	0.8	68.5*	14.8	0.0	-40.6	8.4	51.7*	Diaphorase 10uM=-18.1;Diaphorase 30uM=-20.4
